This is an account of results in ChEMBL document CHEMBL3272265, “Interferon inducing activities of derivatives of 1,3-dimethyl-4-(3-dimethylaminopropylamino)-1H-pyrazolo(3,4-b)quinoline and related compounds” (J Med Chem, 1976).

Active and inactive are the calls of the source. No cut-off for these calls is given here. Where only a bound is given, the exact number is not on record here.

The test system of data set [1] is Mus musculus. Put plainly: Induction of interferon level in CD-1 mouse serum at 300 mg/kg, ip after 18 to 20 hrs by vesicular stomatitis virus plaque reduction assay. In kind it is functional, organism-based. The arrangement: dose 300 mg/kg. The gist of the method:
(§1)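 Dosing was oral or ip in 15-g female CD-1 mice, at least three per dose level, with compound in sterile distilled water as a solution or suspension. Pooled sera were collected 18–20 hr after dosing. Interferon units/ml were quantified by a plaque reduction assay on mouse L cells with vesicular stomatitis virus challenge, run against an NIAID reference mouse interferon standard.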
(In general: Plaques are areas of infected cells; plaque reduction assays count them against a control.)

In data set [2] the test system is Mus musculus. Put plainly: Induction of interferon level >= 32 units/mL in po dosed CD-1 mouse serum after 18 to 20 hrs by vesicular stomatitis virus plaque reduction assay. Format: functional. The note with it: CD-1, Serum, read-out: MED. The gist of the method: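 Female CD-1 mice (15 g; at least three per dose) received compound dissolved or suspended in sterile distilled water, orally or ip. They were bled 18–20 hr later and sera pooled. Interferon was titrated by plaque reduction in mouse L cells challenged with vesicular stomatitis virus, with an NIAID reference mouse interferon standard. MED was the lowest dose giving ≥32 units/ml. Top doses were 400 mg/kg po and 300 mg/kg ip.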

The subject of data set [3] is Mus musculus. Put plainly: Induction of interferon level in CD-1 mouse serum at 400 mg/kg, po after 18 to 20 hrs by vesicular stomatitis virus plaque reduction assay. In kind it is functional, organism-based. The arrangement: dose 400 mg/kg. The procedure, abridged:
as §1

The test system of data set [4] is Mus musculus. The experiment in a line: Toxicity in CD-1 mouse at 300 mg/kg, ip. Format: organism-based. Details: dose 300 mg/kg, route intraperitoneal. The conditions noted are these: in vivo.

`Cc1nn(C)c2nc3ccc(S(N)(=O)=O)cc3c(NCCCN(C)C)c12`: the result in the data set on Mus musculus [1] was inactive.
With `Cc1nn(C)c2nc3cc(F)ccc3c(NCCCN(C)C)c12.Cl`, the minimal effective dose in the data set with Mus musculus [2] was at least 100 mg/kg.
As to `Cc1cccc2c(NCCCN(C)C)c3ccccc3nc12`, the result with Mus musculus [3] was inactive.
Consider `Cc1nn(C)c2nc3ccccc3c(Cl)c12`, for which the outcome with Mus musculus [3] was inactive.
`Cc1nn(C)c2nc3ccccc3c(N)c12`: the outcome in the data set with Mus musculus [3] was inactive.
As for `CCN(CC)CC(O)CNc1c2ccccc2nc2c1c(C)nn2C.Cl` (configuration not stated), in the data set with Mus musculus [2], the minimal effective dose came to 400 mg/kg.
In the case of `Cc1nn(C)c2nc3cccc([N+](=O)[O-])c3c(NCCCN(C)C)c12`, the outcome with Mus musculus [3] was inactive.
Turning to `CNc1c2ccccc2nc2c1c(C)nn2C`, in the data set with Mus musculus [3], the outcome was inactive.
As to `Cc1nn(C)c2nc3ccccc3c(NC34CC5CC(CC(C5)C3)C4)c12`, in the data set on Mus musculus [1], the outcome was inactive.
The same measure, in the same setting: then `Cc1nn(CC(=O)NCCCN(C)C)c2nc3ccccc3c(NCCCN(C)C)c12`, with “inactive”.
For `Cc1nn(C)c2nc3cccc(N)c3c(NCCCN(C)C)c12`, the result with Mus musculus [1] was inactive.
With `Cc1nn(C)c2nc3ccccc3c(N3CCCCC3CCN(C)C)c12` (configuration not stated), in the data set on Mus musculus [1], the result was inactive.
`Cc1nn(C)c2nc3ccccc3c(NCc3ccccc3N(C)C)c12`: the result in the data set with Mus musculus [1] was inactive.
The same measure, in the same setting: with `COC(=O)c1ccc2c(NCCCN(C)C)c3c(C)nn(C)c3nc2c1` the entry was “inactive”; with `Cc1nn(C)c2nc3ccc(S(=O)(=O)NCCCN(C)C)cc3c(NCCCN(C)C)c12`, “inactive”.
`CCN(CC)CCCC(C)Nc1c2ccccc2nc2c1c(C)nn2C` (configuration not stated): in the data set on Mus musculus [3], the outcome was inactive.
On to `Cc1nn(C)c2nc3ccccc3c(NCCCC(=O)O)c12`, for which, in the data set with Mus musculus [1], the outcome was inactive.
Take `Cc1nn(C)c2nc3ccc(F)cc3c(NCCCN(C)C)c12.Cl`: the minimal effective dose in the data set with Mus musculus [2] was at least 400 mg/kg.
For `Cc1nn(C)c2nc3cc(C(=O)O)ccc3c(NCCCN(C)C)c12`, the outcome in the data set with Mus musculus [1] was inactive.
For `CC(=O)Nc1ccc2c(NCCCN(C)C)c3c(C)nn(C)c3nc2c1`, the result in the data set with Mus musculus [3] was inactive.
As for `Cc1nn(-c2ccccc2)c2nc3ccccc3c(NCCCN(C)C)c12`, the result in the data set on Mus musculus [1] was inactive.
`Cc1nn(C)c2nc3ccccc3c(NCCCCCCN(C)C)c12.Cl`: the minimal effective dose with Mus musculus [2] came out at 200 mg/kg.
On to `COc1ccc(-n2nc(C)c3c(NCCCN(C)C)c4ccccc4nc32)cc1`, for which, in the data set with Mus musculus [1], the outcome was inactive.
Take `Cc1nn(C)c2nc3ccccc3c(NCCN(C)C)c12.Cl`: the minimal effective dose with Mus musculus [2] came out at 400 mg/kg.
In the case of `Cc1nn(C)c2ncc(C(=O)O)c(NCCCN(C)C)c12`, the outcome in the data set with Mus musculus [3] was inactive.
On to `CNCc1c2ccccc2nc2c1c(C)nn2C`, for which the result in the data set with Mus musculus [1] was inactive.
Same read-out and setting: then `Cc1nn(C)c2nc3ncncc3c(NCCCN(C)C)c12`, with “inactive”.
As to `Cc1nn(C)c2nc3ccccc3cc12`, the result in the data set on Mus musculus [3] was inactive.
Turning to `Cc1nn(C)c2nc3ccccc3c(NCCC[S+](C)[O-])c12` (configuration not stated), the result in the data set with Mus musculus [3] was inactive.
`Cc1nn(C)c2nc3ccc(N)cc3c(NCCCN(C)C)c12`: in the data set with Mus musculus [1], the result was inactive.
Consider `Cc1nn(C)c2nc3ccccc3c(NCCCNC3CCCCC3)c12.Cl`, for which the Activity entry with Mus musculus [4] is listed as “Toxic”.
For the compound `Cc1nn(C)c2nc3ccccc3c(S)c12`, the outcome in the data set with Mus musculus [1] was inactive.
For the compound `CN(C)CCCNc1c2ccccc2nc2c1ccn2C`, the minimal effective dose with Mus musculus [2] turned out to be 200 mg/kg.
For `Cc1nn(C)c2nc3cc(C(=O)NCCCN(C)C)ccc3c(NCCCN(C)C)c12`, the outcome in the data set with Mus musculus [1] was inactive.
`Cc1nn(C)c2nc3ccccc3c(SCc3ccccc3)c12`: the result with Mus musculus [3] was inactive.
The same measure, in the same setting: with `Cc1nn(C)c2nc3cc(N)ccc3c(NCCCN(C)C)c12` the entry was “inactive”; with `Cc1nn(C)c2nc3ccccc3c(CCNCCCN(C)C)c12`, “inactive”.
`Cc1nn(C)c2nc3ccccc3c(NCCCCN(C)C)c12.Cl`: in the data set with Mus musculus [2], the minimal effective dose was determined as 200 mg/kg.
`Cc1cc(Nc2ccccc2CNCCCN(C)C)n(C)n1`: the result with Mus musculus [1] was inactive.
For `Cc1nn(C)c2nc3cc(C(N)=O)ccc3c(NCCCN(C)C)c12`, in the data set on Mus musculus [3], the result was inactive.
As for `CC(=O)Nc1ccc2nc3c(c(C)nn3C)c(NCCCN(C)C)c2c1`, in the data set on Mus musculus [1], the result was inactive.
`Cc1nn(C)c2nc3ccccc3c(NCCCO)c12`: in the data set with Mus musculus [3], the result was inactive.
With `CN(C)CCCNc1c2ccccc2nc2c1cnn2C.Cl`, in the data set on Mus musculus [2], the minimal effective dose came out at 200 mg/kg.
As to `Cc1n[nH]c2nc3ccccc3c(NCCCN(C)C)c12`, the outcome in the data set with Mus musculus [1] was inactive.
Still for that read-out and setting: then `Cc1nn(C)c2nc3ccc(O)cc3c(NCCCN(C)C)c12`, with “inactive”.
As for `Cc1cc(C)c2nc3c(c(C)nn3C)c(NCCCN(C)C)c2c1.Cl`, the minimal effective dose in the data set on Mus musculus [2] came to 400 mg/kg.
Consider `Cc1nn(C)c2nc3c(c(C)nn3C)c(NCCCN(C)C)c12`, for which the result with Mus musculus [3] was inactive.
Turning to `Cc1nn(-c2ccc(C(=O)O)cc2)c2nc3ccccc3c(NCCCN(C)C)c12`, the result in the data set on Mus musculus [1] was inactive.
Same read-out and setting: then `CN(C)CCCNc1ccncc1`, with “inactive”; and `Cc1cc(NCCCNc2c3ccccc3nc3c2c(C)nn3C)n(C)n1`, with “inactive”; and `Cc1nn(CCO)c2nc3ccccc3c(NCCCN(C)C)c12`, with “inactive”.
Same read-out and setting: with `Cc1cc(Nc2ccccc2C(=O)NCCCN(C)C)n(C)n1` the entry was “inactive”; with `Cc1nn(C)c2nc3ccccc3c(NCCCN(CCO)CCO)c12`, “inactive”; with `CN(C)CCCNc1ccnc2ccccc12`, “inactive”.
Take `Cc1nsc2nc3ccccc3c(NCCCN(C)C)c12`: in the data set on Mus musculus [3], the result was inactive.
As to `Cc1nn(C)c2c1Cc1ccccc1N2`, the result in the data set on Mus musculus [3] was inactive.
For `Cc1nn(CC(=O)O)c2nc3ccccc3c(NCCCN(C)C)c12`, the result in the data set on Mus musculus [1] was inactive.
Turning to `Cc1cc(Nc2c3ccccc3nc3c2c(C)nn3C)n(C)n1`, in the data set with Mus musculus [1], the result was inactive.
The same measure, in the same setting: then `Cc1nn(C)c2nc3ccc(S(=O)(=O)O)cc3c(NCCCN(C)C)c12`, with “inactive”.
For `Cc1nn(C)c2nc3ccccc3c(NCCCCl)c12`, the outcome in the data set on Mus musculus [3] was inactive.
For the compound `Cc1nn(C)c2nc3ccccc3c(CCNCCCNCCCN(C)C)c12`, in the data set on Mus musculus [1], the result was inactive.
In the case of `Cc1nn(C)c2nc3cc([N+](=O)[O-])ccc3c(NCCCN(C)C)c12`, the result with Mus musculus [1] was inactive.
`Cc1nn(C)c2nc3cccc(NCCCN(C)C)c3cc12`: the result in the data set with Mus musculus [3] was inactive.
Regarding `Cc1nn(C)c2nc3cc(O)ccc3c(NCCCN(C)C)c12`, the outcome with Mus musculus [1] was inactive.
On to `Cc1nn(C)c2nc3ccccc3c(NCCCN3CCCC3)c12.Cl`, for which, in the data set with Mus musculus [2], the minimal effective dose stood at 200 mg/kg.
In the case of `Cc1nn(C)c2nc3c(cc12)CCCC3`, the outcome with Mus musculus [3] was inactive.
In the case of `COC(=O)CCCNc1c2ccccc2nc2c1c(C)nn2C`, in the data set on Mus musculus [1], the result was inactive.
On to `CSCCCNc1c2ccccc2nc2c1c(C)nn2C`, for which the result in the data set on Mus musculus [3] was inactive.
Take `Cc1nn(C)c2nc3ccccc3c(NCCCNC=O)c12`: the result in the data set with Mus musculus [1] was inactive.
For `Cc1nn(C)c2nccc(NCCCN(C)C)c12`, in the data set with Mus musculus [3], the result was inactive.
Consider `Cc1nn(C)c2nc3c(cnn3C)c(NCCCN(C)C)c12`, for which the result in the data set on Mus musculus [3] was inactive.
Turning to `Cc1nn(C)c2nc3c(Cl)cccc3c(NCCCN(C)C)c12`, the result with Mus musculus [1] was inactive.
